# Measurements gathered from unrelated publications.
# Each line is one published result; the experiments were not run side by side.
# Observed: cell growth or viability
Structure (SMILES),cell line,technique,time,IC50 [µM]
COc1ccc(Nc2ncnc3c2ncn3Cc2ccc(C(=O)NO)cc2)cc1,MM1.S,MTT,72 h,2.04
NNc1nc2c(Cl)cc(Cl)cc2c(=O)n1-c1ccccc1,SW480,MTT,48 h,> 200
CS(=O)(=O)CCNCc1ccc(-c2ccc3ncnc(Nc4ccc(OCc5cccc(F)c5)c(Cl)c4)c3c2)o1,NCI-N87,ATP luminescence,,0.0572
O=C(NO)c1ccc(Cn2cnc3c(Nc4ccc(Br)cc4F)ncnc32)cc1,MM1.S,MTT,72 h,1.87
CCOc1cc2ncc(C#N)c(Nc3ccc(OCc4ccccn4)c(Cl)c3)c2cc1NC(=O)/C=C/CN(C)C,NCI-N87,ATP luminescence,,0.0185
COc1ccc(Nc2ncnc3c2ncn3Cc2ccc(C(=O)Nc3ccccc3N)cc2)cc1,MM1.S,MTT,72 h,15.8
Cc1cc2c(C(N)=O)cccc2n1-c1nc2c(c(NCc3ccccc3)n1)CCCN2,MM1.S,,72 h,0.7
O=C(NO)Nc1nc2ccc(Br)cc2c(=O)n1-c1ccccc1,SW480,MTT,48 h,> 200
CC1(P2(=O)CCCCC2)C=CCC=C1,SW480,MTT,72 h,> 100
CN1CCC(NC2CCc3[nH]c4c(C(N)=O)ccc(-c5ccccc5Cl)c4c3C2)CC1 (centres unmarked),HGC-27,,96 h,0.00961
O=c1c2cc(Cl)cc(Cl)c2nc(NNc2cccc(Cl)c2)n1-c1ccccc1,SW480,MTT,48 h,> 200
COc1cccc2c1C(=O)c1c(O)c3c(c(O)c1C2=O)C[C@@](O)(C(=O)CO)C[C@@H]3O[C@H]1C[C@H](N)[C@H](O)[C@H](C)O1,SW480,MTT,72 h,0.75
C=C1CC[C@@H]2[C@](C)(CO)[C@H](O)CC[C@@]2(C)[C@@H]1C/C=C1/C(=O)OC[C@H]1O,SW480,MTT,24 h,5.08
CC(C)C[C@H](NC(=O)[C@@H]1Cc2c(F)c(F)c(c(F)c2F)Sc2ccc(cc2)CC(=O)N[C@@H](C(C)C)C(=O)N1)C(=O)[C@@]1(C)CO1,D283 Med,,,0.091
O=C(NO)c1ccc(Cn2cnc3c(Nc4ccc(F)c(Cl)c4)ncnc32)cc1,MM1.S,MTT,72 h,2.69
CN(C)C(=O)Nc1nc2ccc(Br)cc2c(=O)n1-c1ccccc1,SW480,MTT,48 h,> 200
CC(=O)Nc1ccc(O)cc1,THLE-2,MTT,,28.6
NNc1nc2c(Cl)cc(Cl)cc2c(=O)n1-c1ccc(Cl)cc1,SW480,MTT,48 h,> 200
COc1cccc2c1C(=O)c1c(O)c3c(c(O)c1C2=O)C[C@@](O)(C(=O)CO)C[C@@H]3O[C@H]1C[C@H](N)[C@H](O)[C@H](C)O1,SW480,MTT,24 h,0.79
Cc1ccc(NNc2nc3c(Cl)cc(Cl)cc3c(=O)n2-c2ccccc2)cc1,SW480,MTT,48 h,132
CC1=CC(=O)C(C(C)C)=CC1=O,FR2,SRB,48 h,< 100
O=C(NO)Nc1nc2c(Cl)cc(Cl)cc2c(=O)n1-c1ccc(Cl)cc1,SW480,MTT,48 h,> 200
CC1(P2(=O)CCCCC2)CCCCC1,SW480,MTT,72 h,> 100
